Screening data as filed in PubChem.
SR-BI uptake up – activators of SR-BI mediated HDL lipid uptake; CHO ldlA[mSR-BI] cells, DiI-HDL uptake fluorescence, 3 h; 100 = double the neutral-control signal; activation, % at 12.5 µM; 320,000 tested, 0.096% active; AID 504775;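 active = mean replicate activation of at least 60% and every replicate at or above 60%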
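Test system: SR-BI-overexpressing, LDLR-lacking CHO cells; Medium: Ham's F12 with 0.5% BSA, HEPES 25 mM, pH 7.4; Schedule: 3 h, 37 °C; Technique: bottom-read fluorescence, 550/595 nm.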
SR-BI HDL uptake – blocks mouse SR-BI lipid uptake from DiI-HDL; ldlA[mSR-BI] CHO cells, DiI-HDL uptake fluorescence, 3 h; inhibition, % at 12.5 µM; 320,000 tested, 0.96% active; AID 488896;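 active = mean replicate inhibition of at least 70% and a set share of replicates each scoring 70 or more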
Hep lipid drop – hepatic lipid droplet formation modulation; AML12 mouse hepatocytes, oleate lipid droplets, BODIPY imaging; inhibition, % at 6.5 µM; 240,000 tested, 0.4% active; AID 1656;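 active = lipid droplet intensity inhibited by at least 50%, with more than 500 cells counted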
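Test system: AML12 hepatocytes (mouse); reagent: oleate loading, 100 µM; dosing: one dose, 6.5 µM compound; incubation: overnight exposure; signal: fluorescence imaging, 20x objective, two fields per well; read-out basis: % inhibition of corrected integrated BODIPY droplet signal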
CR mimetic SO – caloric restriction mimetics inhibiting age-related superoxide in yeast. S. cerevisiae aged cells, superoxide DHE fluorescence; stronger effect = lower value. 330,000 tested, 0.18% active. AID 2690. superoxide response (% of plate mean), % at 10 µM;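 active = superoxide response under a set limit, about three screen SD below normal, cut at about 65% in these data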;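 note: yeast aged for seven days with compound at 30 °C before DHE staining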
AHR act – human AHR activation | 320,000 tested, 2.5% active | P35869 | AHR-responsive luciferase reporter cells, luminescence | activation, % at 5 µM; in the data active = activation above about 47%
Target sequence (P35869 whole entry, looked up): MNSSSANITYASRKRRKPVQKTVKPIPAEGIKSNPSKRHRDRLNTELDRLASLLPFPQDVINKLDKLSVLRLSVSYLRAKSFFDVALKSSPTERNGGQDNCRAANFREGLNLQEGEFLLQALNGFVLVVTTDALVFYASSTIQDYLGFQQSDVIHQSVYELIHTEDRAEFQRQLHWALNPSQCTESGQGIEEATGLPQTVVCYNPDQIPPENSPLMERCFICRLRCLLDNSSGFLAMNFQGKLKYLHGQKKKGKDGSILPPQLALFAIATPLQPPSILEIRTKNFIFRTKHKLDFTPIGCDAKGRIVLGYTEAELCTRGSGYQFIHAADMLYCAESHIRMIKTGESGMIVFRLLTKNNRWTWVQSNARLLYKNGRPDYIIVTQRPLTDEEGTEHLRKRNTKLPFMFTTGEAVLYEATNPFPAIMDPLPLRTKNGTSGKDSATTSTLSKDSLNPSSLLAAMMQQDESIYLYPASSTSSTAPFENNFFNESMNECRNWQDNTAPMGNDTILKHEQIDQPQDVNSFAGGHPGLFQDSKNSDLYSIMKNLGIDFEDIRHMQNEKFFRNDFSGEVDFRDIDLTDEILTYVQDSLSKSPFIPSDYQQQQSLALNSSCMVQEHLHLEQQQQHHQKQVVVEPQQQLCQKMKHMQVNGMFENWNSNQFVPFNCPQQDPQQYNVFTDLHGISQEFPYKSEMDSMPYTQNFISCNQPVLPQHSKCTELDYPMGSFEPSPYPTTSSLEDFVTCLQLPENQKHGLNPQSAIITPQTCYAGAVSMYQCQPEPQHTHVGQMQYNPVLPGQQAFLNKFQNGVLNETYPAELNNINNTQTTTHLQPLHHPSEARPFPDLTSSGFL
SMARCA2 act – increases SMARCA2 function in MMTV reporter cells | MG213 cells, MMTV-luciferase reporter, dexamethasone, overnight | activation, % at 9.1 µM | 370,000 tested, 1% active | AID 652017; in the data active = activation above about 7.8%
A number is an active result; i = inactive; nt = not tested or not shown. An excerpt weighted towards active compounds, which were near 4.3% of everything screened.

SMILES	SR-BI uptake up	SR-BI HDL uptake	Hep lipid drop	CR mimetic SO	AHR act	SMARCA2 act
CC(C)NC(=S)N/N=C/C1=CCC2CC1C2(C)C (configuration not stated)	i	i	i	i	i	i
COc1ccc(C(=O)Nc2cc(C)nn2-c2nc3ccccc3[nH]2)c(OC)c1	i	75	i	i	i	i
O=C(N=Nc1c(O)[nH]c2ccc([N+](=O)[O-])cc12)c1ccccc1[N+](=O)[O-]	nt	nt	i	i	i	i
COCCCNC1=C(Cl)C(=O)c2ccccc2C1=O	i	i	i	i	i	i
CC1CCN(CC(=O)n2c3c(c4ccccc42)CCCC3)CC1	i	i	i	i	49.5	i
CC1(C)Cc2c(sc3nc(-c4cccs4)n(N)c(=O)c23)CO1	i	i	nt	i	73	i
O=C(N/N=C/c1cccn1-c1ccc(O)cc1)c1cccc2ccccc12	i	77	i	i	i	i
COC(=O)[C@]12C[C@H](CC(=O)NCC3CCCCC3)C(=O)N(CCc3ccc(OC)c(OC)c3)C1=C[C@H](C(C)C)O[C@@H]2C1CC1	nt	nt	nt	nt	nt	i
CCOC(=O)c1ccc(NC(=O)c2nn(CC)cc2Br)cc1	i	i	i	i	i	i
CCOC(=O)CSc1nc(C2CC2)cc(-c2ccc(F)cc2)c1C#N	i	72	nt	i	i	i
Cc1cccc(-n2c(C)cc(/C=C3\NC(=O)NC3=O)c2C)c1	i	i	i	i	82	i
COc1cccc(-c2nnc(NC(C)=O)o2)c1	i	i	i	i	i	i
COc1ccc(OCCSc2ncccn2)cc1	i	i	i	i	i	i
CCOc1ccc(S(=O)(=O)N(C)c2ccc(OCC(=O)Nc3nc(-c4cc(OC)ccc4OC)cs3)cc2)cc1	i	82	i	i	i	i
COc1cc(/C=N/NC(=S)Nc2cccnc2)cc(OC)c1OC	i	i	i	i	61.5	i
COc1ccc(/C(C)=N/NC(=O)c2cccc(S(=O)(=O)N3CCCC3)c2)c(O)c1	i	102.6	nt	i	i	i
Nc1nc(N)c(C=Nc2ccc(Br)cc2)c(Nc2ccc(Br)cc2)n1	i	i	i	i	99	i
O=[N+]([O-])c1ccc(N/N=C/c2sc(N3CCOCC3)nc2-c2ccccc2)c(S(=O)(=O)Nc2ccc(Cl)cc2)c1	i	118.0	i	nt	nt	i
COC(=O)C1=C(C)N(Cc2ccccc2C(F)(F)F)C(=NCc2ccc(C(F)(F)F)cc2)NC1c1ccc(C(F)(F)F)cc1 (configuration not stated)	nt	nt	nt	nt	nt	i
O=S1(=O)N[C@@H](Cc2ccccc2)COc2cccc(NCCCN3CCOCC3)c21	nt	nt	nt	nt	nt	i
Cc1cc(C)c(C)c(OCCCn2ccnc2)c1	i	i	i	i	58.0	i
O=C(c1ccncc1)N1CC[C@H]2[C@H](CCCN2Cc2ccccc2)C1	nt	nt	nt	nt	nt	i
Oc1c(Cl)cc(Cl)cc1/C=C/c1ccc2cccc(O)c2n1	i	i	i	i	51.3	i
O=C(Nc1ccccc1N1CCN(C(=O)c2ccc(Cl)cc2)CC1)c1cccc(F)c1	i	74	i	i	i	i
COC(=O)Cn1c2ccccc2c2nc3ccccc3nc21	i	98	i	i	nt	i
SMILES	SR-BI uptake up	SR-BI HDL uptake	Hep lipid drop	CR mimetic SO	AHR act	SMARCA2 act
c1ccc(Cn2ccc3ccc(-c4ccc5ccn(Cc6cccc(-c7ccsc7)c6)c5c4)cc32)cc1	nt	nt	nt	nt	nt	i
O=C(O)c1ccccc1/C=N/NC(=O)C1CCCC1	i	i	i	i	nt	7.9
O=C(CSc1nc2ccccc2[nH]1)c1ccc2c(c1)OCO2	i	i	i	i	i	i
COC(=O)C[C@@H]1CC[C@@H]2[C@H](COc3ccc(NC(=O)Nc4c(C)noc4C)cc3C(=O)N2C)O1	nt	nt	nt	nt	nt	i
Nc1nc(N)c(Br)c(Nc2ccc(Cl)c(Cl)c2)n1	i	i	nt	nt	nt	i
CNC(=O)c1ccccc1C1(O)c2ccccc2CCc2ccccc21	nt	nt	nt	nt	nt	i
O=C(Nc1nc(Cc2ccccc2)c(Cc2ccccc2)n1Cc1ccccc1)c1ccccc1	nt	nt	nt	nt	nt	i
O=C1CCC2(CCC(c3ccccc3)CC2)N1CCCO (configuration not stated)	nt	nt	nt	nt	nt	i
CCC1CCc2c(sc(NC(=O)c3cccnc3)c2C(N)=O)C1 (configuration not stated)	i	76.6	i	i	i	i
Clc1ccc(-c2cn3c(n2)-c2ccccc2C3)cc1Cl	i	i	i	i	61.7	i
Clc1ccccc1-c1csc(Nc2cccnc2)n1	i	i	i	i	68	i
CCCCOc1ccc(C(=O)NC2CCCCN(Cc3ccc(C)cc3)C2=O)cc1 (configuration not stated)	nt	nt	nt	nt	nt	i
CCCCCCn1c(-c2ccc(Cl)cc2Cl)csc1=Nc1ccccc1	nt	nt	nt	nt	nt	i
CCc1cccc2c(C(=O)COC(=O)/C=C/c3ccc(O)c(OC)c3)c[nH]c12	i	75.5	i	i	i	i
CC(C)(C)C(=O)OC12CCCN(C1)/C(=C/c1cccc(Cl)c1)C2 (configuration not stated)	nt	nt	nt	nt	nt	i
CNC(=S)NNC(=O)c1sc2cc(C(F)(F)F)cnc2c1-c1cccnc1	i	i	i	i	i	i
CCOc1ccc(CCNC(=O)c2cc([N+](=O)[O-])ccc2N2CCOCC2)cc1OCC	i	i	i	i	i	7.9
Nc1sc(-c2ccccc2)n[n+]1Cc1cccc2cccnc12	nt	nt	i	i	85.1	i
COc1ccc(-c2nc(NC(=O)Cn3c(=O)oc4ccccc43)sc2C)cc1	i	i	i	i	70	i
Nn1c(SCC(=O)N2c3ccccc3Sc3ccc(Cl)cc32)nnc1-c1n[nH]c2c1CCC2	nt	nt	nt	nt	nt	i
COc1ccccc1/C=C/C(=O)Nc1cccnc1	i	i	i	i	58.0	i
COC(=O)N1Cc2ccnnc2CC1c1ccccc1-c1ccc(OC)cc1 (configuration not stated)	nt	nt	nt	nt	nt	i
COc1ccc(-c2cc(-c3nnc(SCC(=O)N4CCOCC4)n3N)[nH]n2)cc1	nt	nt	nt	nt	nt	i
COC(=O)[C@]12C[C@H](CC(=O)NCc3cccc4ccccc34)C(=O)N(Cc3ccc4c(c3)OCO4)C1=C[C@H](C(C)C)O[C@@H]2C1CC1	nt	nt	nt	nt	nt	i
